ChEMBL document CHEMBL2021813, “Semisynthetic neoclerodanes as kappa opioid receptor probes” (Bioorg Med Chem, 2012)
pEC50, pKi: −log10 of the molar value.

How the values were obtained:
[1] = target: T1, Kappa-type opioid receptor (Homo sapiens, UniProt P41145); assay: Agonist activity at human recombinant kappa opioid receptor expressed in CHO cells assessed as [35S]GTP-gamma-S binding after 3 hrs by liquid scintillation counting; type: functional, cell-based
Outline: (§1)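 hKOP-CHO membranes (50 μg protein) were incubated with 50 pM [35S]GTP-γ-S and 40 μM GDP. Final buffer was 50 mM Tris-HCl pH 7.4, 100 mM NaCl, 10 mM MgCl2, 1 mM EDTA, 1 mM DTT and 0.1% BSA. Incubation ran 3 hr at 25 °C. Nonspecific binding was set with 40 μM GTP-γ-S. Bound label was separated by vacuum filtration through GF/B and counted.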

Mu-type opioid receptor [2] = target: T2, Mu-type opioid receptor (Homo sapiens, UniProt P35372); assay: Displacement of [3H]DAMGO from human recombinant mu opioid receptor expressed in CHO cells after 2 hrs by liquid scintillation counting; type: cell-based
Outline: (§2)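 Membranes from CHO cells stably transfected with human DOP, MOP or KOP receptor, in 50 mM Tris-HCl pH 7.4 with a protease inhibitor cocktail. The ~2 nM [3H]radioligand was displaced by 10 drug concentrations, in triplicate, for 2 hr at 25 °C, then filtered over GF/B. Nonspecific binding was set by 20 μM levallorphan (DADLE, DAMGO) or 1 μM (−)-U69,593 (U69,593). Ki (±SD) came from full curves, n=3.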

[3] = target: T3, Delta-type opioid receptor (Homo sapiens, UniProt P41143); assay: Displacement of [3H]DADLE from human recombinant delta opioid receptor expressed in CHO cells after 2 hrs by liquid scintillation counting; type: cell-based; outline: as §2
[4] = target: T3, Delta-type opioid receptor; assay: Displacement of [3H]DADLE from human recombinant delta opioid receptor expressed in CHO cells at 10 uM after 2 hrs by liquid scintillation counting; type: cell-based
Outline: (§3)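 Radioligand (~2 nM) competition on human opioid receptor CHO membranes in Tris-HCl pH 7.4, 2 hr at 25 °C, with GF/B filtration and scintillation counting. Results are percent of control produced by a single test drug concentration, 1 μM or 10 μM as the line states. Nonspecific binding was set by 20 μM levallorphan (DADLE, DAMGO) or 1 μM (−)-U69,593 (U69,593).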

[5] = target: T1, Kappa-type opioid receptor; assay: Displacement of [3H]U69593 from human recombinant kappa opioid receptor expressed in CHO cells after 2 hrs by liquid scintillation counting; type: cell-based; outline: as §2
[6] = target: T1, Kappa-type opioid receptor; assay: Agonist activity at human recombinant kappa opioid receptor expressed in CHO cells assessed as [35S]GTP-gamma-S binding after 3 hrs by liquid scintillation counting relative to (-)U50488; type: functional, cell-based; outline: as §1
Mu-type opioid receptor [7] = target: T2, Mu-type opioid receptor; assay: Displacement of [3H]DAMGO from human recombinant mu opioid receptor expressed in CHO cells at 10 uM after 2 hrs by liquid scintillation counting; type: cell-based; outline: as §3
Mu-type opioid receptor [8] = target: T2, Mu-type opioid receptor; assay: Displacement of [3H]DAMGO from human recombinant mu opioid receptor expressed in CHO cells at 1 uM after 2 hrs by liquid scintillation counting; type: cell-based; outline: as §3
Rhesus monkey = assay: In vivo binding affinity to kappa opioid receptor in iv dosed rhesus monkey assessed as rightward shift in serum prolactin level administered every 20 mins measured every 15 mins by immunoradiometric analysis; type: functional; conditions: Macaca mulatta
Outline: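 Chair-trained male rhesus monkeys received i.v. cumulative doses rising in 0.5 log steps every 20 min. Blood was sampled 15 min after each dose, after two baseline samples at −10 and −5 min. Serum prolactin was expressed as change from each subject's pre-injection baseline, as mean ±SEM. ED50 came from linear regression of mean dose-effect points spanning the ED50.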

[9] = target: T3, Delta-type opioid receptor; assay: Displacement of [3H]DADLE from human recombinant delta opioid receptor expressed in CHO cells at 1 uM after 2 hrs by liquid scintillation counting; type: cell-based; outline: as §3
[10] = target: T1, Kappa-type opioid receptor; assay: Agonist activity at human recombinant kappa opioid receptor expressed in CHO cells assessed as calcium mobilization after 1 hrs by fluorescence analysis; type: functional, cell-based
Outline: (§4)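 CHO cells stably expressing KOP receptor with Gαq16 were plated at 30,000 cells/well and grown overnight at 37 °C. They were loaded with Calcium 5 dye in HBSS with 20 mM HEPES, 0.25% BSA, 1% DMSO and probenecid for 1 h at 37 °C. Compounds were added at 10X after a ~17 sec baseline, and fluorescence (ex 485/em 525 nm) was read every 1.52 sec for 60 sec. EC50 and Emax are given ±SD.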

[11] = target: T1, Kappa-type opioid receptor; assay: Agonist activity at human recombinant kappa opioid receptor expressed in CHO cells assessed as calcium mobilization after 1 hrs by fluorescence analysis relative to U69593; type: functional, cell-based; outline: as §4
[12] = target: T1, Kappa-type opioid receptor; assay: Partial agonist activity at human recombinant kappa opioid receptor expressed in CHO cells assessed as [35S]GTP-gamma-S binding after 3 hrs by liquid scintillation counting; type: functional, cell-based; outline: as §1
[13] = target: T1, Kappa-type opioid receptor; assay: Partial agonist activity at human recombinant kappa opioid receptor expressed in CHO cells assessed as [35S]GTP-gamma-S binding after 3 hrs by liquid scintillation counting relative to (-)U50488; type: functional, cell-based; outline: as §1
[14] = Chemical solubility of the compound in THF; type: physicochemical
[15] = Chemical solubility of the compound in 50 mM Tris-HCl at pH 7.4; type: physicochemical; conditions: buffer
[16] = target: T1, Kappa-type opioid receptor; assay: Displacement of [3H]U69593 from human recombinant kappa opioid receptor expressed in CHO cells at 10 uM after 2 hrs by liquid scintillation counting; type: cell-based; outline: as §3

T1 sequence (P41145 whole entry): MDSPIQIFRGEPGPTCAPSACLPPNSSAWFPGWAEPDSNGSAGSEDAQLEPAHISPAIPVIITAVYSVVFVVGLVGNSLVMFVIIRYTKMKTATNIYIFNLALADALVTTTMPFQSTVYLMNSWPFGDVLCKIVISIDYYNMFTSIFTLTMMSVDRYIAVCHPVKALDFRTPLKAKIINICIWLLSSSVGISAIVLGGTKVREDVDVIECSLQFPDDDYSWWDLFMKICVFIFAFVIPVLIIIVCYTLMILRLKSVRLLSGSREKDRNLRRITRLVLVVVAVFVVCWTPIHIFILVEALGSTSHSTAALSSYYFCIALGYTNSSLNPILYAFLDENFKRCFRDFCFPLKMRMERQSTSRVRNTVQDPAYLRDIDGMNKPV
T3 sequence (P41143 whole entry): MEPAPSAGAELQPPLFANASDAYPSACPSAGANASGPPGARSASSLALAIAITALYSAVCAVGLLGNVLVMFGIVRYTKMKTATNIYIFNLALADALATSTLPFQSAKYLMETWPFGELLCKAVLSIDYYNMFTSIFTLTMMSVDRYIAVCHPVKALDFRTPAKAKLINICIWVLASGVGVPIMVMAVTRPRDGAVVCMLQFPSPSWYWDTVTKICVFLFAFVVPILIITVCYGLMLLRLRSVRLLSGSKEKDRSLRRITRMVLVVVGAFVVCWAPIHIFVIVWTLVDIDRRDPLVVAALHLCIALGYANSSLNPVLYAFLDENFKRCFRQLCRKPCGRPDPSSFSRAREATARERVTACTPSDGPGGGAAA
T2 sequence (P35372 whole entry): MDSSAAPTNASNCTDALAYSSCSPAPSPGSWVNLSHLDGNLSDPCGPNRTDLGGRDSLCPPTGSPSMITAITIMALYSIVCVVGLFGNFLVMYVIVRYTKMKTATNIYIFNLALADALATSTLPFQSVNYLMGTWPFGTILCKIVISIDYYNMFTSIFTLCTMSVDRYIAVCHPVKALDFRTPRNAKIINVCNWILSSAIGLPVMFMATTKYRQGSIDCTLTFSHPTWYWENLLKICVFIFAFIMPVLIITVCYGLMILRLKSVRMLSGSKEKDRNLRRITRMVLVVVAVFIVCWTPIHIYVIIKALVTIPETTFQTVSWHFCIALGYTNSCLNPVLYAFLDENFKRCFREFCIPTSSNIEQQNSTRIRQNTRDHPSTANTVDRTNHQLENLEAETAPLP

COC(=O)[C@@H]1C[C@H](OC(C)=O)C(=O)[C@H]2[C@@]1(C)CC[C@H]1C(=O)O[C@H](C(=O)c3ccco3)C[C@]21C
pEC50 [1]: 5.67
pKi (Mu-type opioid receptor [2]): 5.01
pKi [3]: < 5.00
Activity [4]: 91%
pKi [5]: 7.10
Emax [6]: 92%

COC(=O)[C@@H]1C[C@H](OC(C)=O)C(=O)[C@H]2[C@@]1(C)CC[C@H]1C(=O)O[C@H](/C=C/c3ccoc3)C[C@]21C
pKi (Mu-type opioid receptor [2]): < 5.00
Activity (Mu-type opioid receptor [7]): 78%
pKi [3]: < 5.00
Activity [4]: 66%
pKi [5]: 5.95

COC(=O)[C@@H]1C[C@H](OC(C)=O)C(=O)[C@H]2[C@@]1(C)CC[C@H]1C(=O)O[C@H](C(=O)c3cccc(O)c3)C[C@]21C
pKi (Mu-type opioid receptor [2]): < 6.00
Activity (Mu-type opioid receptor [8]): 55%
pKi [3]: < 5.00
Activity [4]: 80%
pKi [5]: 6.96

COC(=O)[C@@H]1C[C@H](OC(C)=O)C(=O)[C@H]2[C@@]1(C)CC[C@H]1C(=O)O[C@H](c3ccoc3)C[C@]21C [SALVINORIN A]
ED50 (Rhesus monkey): 0.0037 mg/kg

COC(=O)[C@@H]1C[C@H](OC(C)=O)C(=O)[C@H]2[C@@]1(C)CC[C@H]1C(=O)O[C@H](C(=O)c3cccc(C(N)=O)c3)C[C@]21C
pEC50 [1]: 6.14
pKi (Mu-type opioid receptor [2]): < 5.00
Activity (Mu-type opioid receptor [8]): 84%
pKi [3]: < 5.00
Activity [9]: 52%
pKi [5]: 7.40
Emax [6]: 92%
pEC50 [10]: 7.12
Emax [11]: 97%

COC(=O)[C@@H]1C[C@H](OC(C)=O)C(=O)[C@H]2[C@@]1(C)CC[C@H]1C(=O)O[C@H](C(=O)c3cccc(OC)c3)C[C@]21C
pKi (Mu-type opioid receptor [2]): 5.51
pKi [3]: < 5.00
Activity [9]: 77%
pKi [5]: 6.54

COC(=O)[C@@H]1C[C@H](OC(C)=O)C(=O)[C@H]2[C@@]1(C)CC[C@H]1C(=O)O[C@H](C(=O)c3cc4ccccc4s3)C[C@]21C
pKi (Mu-type opioid receptor [2]): < 5.00
Activity (Mu-type opioid receptor [7]): 58%
pKi [3]: < 5.00
Activity [4]: 95%
pKi [5]: 5.04

COC(=O)[C@@H]1C[C@H](OC(C)=O)C(=O)[C@H]2[C@@]1(C)CC[C@H]1C(=O)O[C@H](C(=O)c3ccccc3)C[C@]21C
pKi (Mu-type opioid receptor [2]): 5.83
pKi [3]: < 5.00
Activity [4]: 100%
pKi [5]: 7.15
pEC50 [12]: 5.64
Emax [13]: 74%

C/C=C\C(=O)[C@@H]1C[C@]2(C)[C@H]3C(=O)[C@@H](OC(C)=O)C[C@@H](C(=O)OC)[C@]3(C)CC[C@H]2C(=O)O1
pKi (Mu-type opioid receptor [2]): < 5.77
pKi [3]: < 5.30
pKi [5]: 6.49

COC(=O)[C@@H]1C[C@H](OC(C)=O)C(=O)[C@H]2[C@@]1(C)CC[C@H]1C(=O)O[C@H](C(=O)c3ccc(OC)cc3)C[C@]21C
pKi (Mu-type opioid receptor [2]): < 5.00
Activity (Mu-type opioid receptor [7]): 74%
pKi [3]: < 5.00
Activity [9]: 81%
pKi [5]: < 5.00

COC(=O)[C@@H]1C[C@H](OC(C)=O)C(=O)[C@H]2[C@@]1(C)CC[C@H]1C(=O)O[C@H](C(=O)c3ccsc3)C[C@]21C
pEC50 [1]: 6.21
pKi (Mu-type opioid receptor [2]): 5.60
pKi [3]: < 5.00
Activity [4]: 88%
pKi [5]: 7.51
Emax [6]: 88%

COC(=O)[C@@H]1C[C@H](OC(C)=O)C(=O)[C@H]2[C@@]1(C)CC[C@H]1C(=O)O[C@H](C=O)C[C@]21C
solubility [14]: Insoluble

COC(=O)[C@@H]1C[C@H](OC(C)=O)C(=O)[C@H]2[C@@]1(C)CC[C@H]1C(=O)O[C@H](c3ccco3)C[C@]21C
pEC50 [1]: 6.85
pKi (Mu-type opioid receptor [2]): < 6.00
Activity (Mu-type opioid receptor [8]): 81%
pKi [3]: < 5.00
Activity [9]: 99%
Emax [6]: 104%
pEC50 [10]: 7.91
Emax [11]: 97%

COC(=O)[C@@H]1C[C@H](OC(C)=O)C(=O)[C@H]2[C@@]1(C)CC[C@H]1C(=O)O[C@@H](c3ccoc3)C[C@]21C [12-EPI-SALVINORIN A]
Activity (Mu-type opioid receptor [7]): 72%
Activity [4]: 74%
ED50 (Rhesus monkey): 0.038 mg/kg

COC(=O)[C@@H]1C[C@H](OC(C)=O)C(=O)[C@H]2[C@@]1(C)CC[C@H]1C(=O)O[C@H](C(=O)c3ccccc3OC)C[C@]21C
pKi (Mu-type opioid receptor [2]): < 5.00
Activity (Mu-type opioid receptor [7]): 53%
pKi [3]: < 5.00
Activity [9]: 87%
pKi [5]: 5.97

COC(=O)[C@@H]1C[C@H](OC(C)=O)C(=O)[C@H]2[C@@]1(C)CC[C@H]1C(=O)O[C@H](C(=O)c3cccc(OC(F)(F)F)c3)C[C@]21C
pKi (Mu-type opioid receptor [2]): 5.32
pKi [3]: < 6.00
Activity [9]: 37%
pKi [5]: < 5.00

COC(=O)[C@@H]1C[C@H](OC(C)=O)C(=O)[C@H]2[C@@]1(C)CC[C@H]1C(=O)O[C@H](C(=O)c3cccc(C#N)c3)C[C@]21C
pKi (Mu-type opioid receptor [2]): < 6.00
Activity (Mu-type opioid receptor [8]): 61%
pKi [3]: < 5.00
Activity [9]: 68%
pKi [5]: 6.66

COC(=O)[C@@H]1C[C@H](OC(C)=O)C(=O)[C@H]2[C@@]1(C)CC[C@H]1C(=O)O[C@H](C(=O)c3ccoc3)C[C@]21C
pKi (Mu-type opioid receptor [2]): < 5.00
Activity (Mu-type opioid receptor [7]): 66%
pKi [3]: < 5.00
Activity [4]: 95%
pKi [5]: 6.82

COC(=O)[C@@H]1C[C@H](OC(C)=O)C(=O)[C@H]2[C@@]1(C)CC[C@H]1C(=O)O[C@H](C(=O)c3cccc(C(F)(F)F)c3)C[C@]21C
pKi (Mu-type opioid receptor [2]): 5.47
pKi [3]: < 6.00
Activity [9]: 46%
pKi [5]: 5.65

COC(=O)[C@@H]1C[C@H](OC(C)=O)C(=O)[C@H]2[C@@]1(C)CC[C@H]1C(=O)O[C@H](/C=C\c3ccoc3)C[C@]21C
Activity [4]: 94%
Emax [6]: 105%
solubility [15]: Insoluble

COC(=O)[C@@H]1C[C@H](OC(C)=O)C(=O)[C@H]2[C@@]1(C)CC[C@H]1C(=O)O[C@H](C(=O)c3cccs3)C[C@]21C
pEC50 [1]: 5.79
pKi (Mu-type opioid receptor [2]): < 5.00
Activity (Mu-type opioid receptor [7]): 65%
pKi [3]: < 5.00
Activity [4]: 99%
pKi [5]: 7.44
Emax [6]: 95%

COC(=O)[C@@H]1C[C@H](OC(C)=O)C(=O)[C@H]2[C@@]1(C)CC[C@H]1C(=O)O[C@H](C(=O)c3ccc(O)cc3)C[C@]21C
pKi (Mu-type opioid receptor [2]): < 5.00
Activity (Mu-type opioid receptor [7]): 93%
pKi [3]: < 5.00
Activity [4]: 100%
pKi [5]: 5.07

COC(=O)[C@@H]1C[C@H](OC(C)=O)C(=O)[C@H]2[C@@]1(C)CC[C@H]1C(=O)O[C@H](C(=O)c3csc4ccccc34)C[C@]21C
pKi (Mu-type opioid receptor [2]): < 6.00
Activity (Mu-type opioid receptor [8]): 60%
pKi [3]: < 6.00
Activity [9]: 56%
pKi [5]: < 5.00

COC(=O)[C@@H]1C[C@H](OC(C)=O)C(=O)[C@H]2[C@@]1(C)CC[C@H]1C(=O)O[C@H](C(=O)c3ccccc3O)C[C@]21C
pKi (Mu-type opioid receptor [2]): 5.44
pKi [3]: < 5.00
Activity [4]: 94%
pKi [5]: 6.30

COC(=O)[C@@H]1C[C@H](OC(C)=O)C(=O)[C@H]2[C@@]1(C)CC[C@H]1C(=O)O[C@H](C(=O)c3cc4ccccc4o3)C[C@]21C
pKi (Mu-type opioid receptor [2]): < 5.00
Activity (Mu-type opioid receptor [7]): 100%
pKi [3]: < 5.00
Activity [4]: 91%
pKi [5]: < 5.00
Activity [16]: 92%
